Source: PubChem
SIAE primary = blocks human sialic acid acetylesterase | Q9HAT2 | SIAE FP-Rh probe binding, fluorescence polarization | actives 0.69% (n = 370,000) | AID 1053197 | inhibition, % at 9.66 µM;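 active = inhibition above a cutoff: mean of compounds within the control limits plus 3 SD of those, cut at about 17% in these data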
PRMT1 inh = inhibitors of human PRMT1; inhibition, % at 2.79 µM; AID 652257; actives 1.3% (n = 370,000); recombinant PRMT1, activity-based probe fluorescence polarization;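 active = inhibition above about 21% made by adding two undisclosed values, limit read from the data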
Target sequence (Q99873 whole entry, looked up): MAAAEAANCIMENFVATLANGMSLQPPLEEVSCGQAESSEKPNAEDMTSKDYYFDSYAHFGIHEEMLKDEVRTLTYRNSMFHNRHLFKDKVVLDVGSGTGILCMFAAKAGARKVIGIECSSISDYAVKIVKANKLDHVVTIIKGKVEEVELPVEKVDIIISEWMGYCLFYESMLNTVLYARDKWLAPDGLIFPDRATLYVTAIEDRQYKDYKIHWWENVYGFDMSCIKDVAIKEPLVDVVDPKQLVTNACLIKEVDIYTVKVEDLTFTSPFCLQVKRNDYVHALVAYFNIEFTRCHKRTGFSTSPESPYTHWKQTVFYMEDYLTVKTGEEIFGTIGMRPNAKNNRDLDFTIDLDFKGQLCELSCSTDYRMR
rCAG RNA binder = binds r(CAG) RNA repeats. inhibition, % at 3 µM. actives 1.3% (n = 370,000). AID 651821. r(CAG) RNA repeat, TO-PRO-1 dye displacement fluorescence;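 active = inhibition above the plate cutoff, the mean of all test compounds on that plate plus 3 SD, cut at about 35% in these data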;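 note: higher means more dye released from RNA so lower well fluorescence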
HTRA1 inh = blocks human HTRA1 serine peptidase; Q92743; recombinant HTRA1, FP-rhodamine activity-based probe, fluorescence polarization; inhibition, % at 5.96 µM; actives 0.5% (n = 340,000); AID 504803; in the data active = inhibition above about 36%
ABHD4 inh = ABHD4 (mouse) inhibition, primary FP screen | AID 720543 | purified mABHD4, FP-Rh probe fluorescence polarization | inhibition, % at 8.92 µM | actives 0.54% (n = 370,000);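 active = inhibition exceeding the mean over every tested compound plus 3 SD, cut at about 30% in these data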
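assay system = mABHD4 protein | compound dosing = single nominal dose of 8.92 µM, 0.89% DMSO final | read-out basis = percent inhibition of probe binding, normalized to plate controls | schedule = Enzyme–compound pre-incubation 45 min, then probe 60 min, both 25 °C | detection = fluorescence polarization, excitation 525 nm, emission 598 nm, BODIPY TMR filters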
PRMT1 confirm = confirmation of human PRMT1 inhibitors. shares compounds with PRMT1 inh. recombinant His-PRMT1, activity-based probe fluorescence polarization. inhibition, % at 2.79 µM. actives 42% (n = 3,300);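 active = mean inhibition across replicates above the hit cutoff derived for the earlier primary screen, cut at about 22% in these data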
Large screens that a line does not name were inactive (follow-up assays come after a bar, where shown). This is a sample that favours compounds with a hit; in the whole collection about 3.3% have one here.

Cc1cccc(NC(=O)c2cc(-c3ccco3)nc3ccccc23)n1	PRMT1 inh 35.4 | PRMT1 confirm inactive
COC(=O)C1=C(C)N(C)C(=NCc2ccc(C(F)(F)F)cc2)NC1c1ccc(Cl)cc1 (stereo not drawn)	none (no result: HTRA1 inh)
Cc1sc(Cc2nc(O)cs2)nc1-c1ccccc1	PRMT1 inh 58 (no result: HTRA1 inh) | PRMT1 confirm inactive
COC(=O)[C@]12C[C@H](CC(=O)NCCC(C)C)C(=O)N(Cc3ccccc3)C1=C[C@H](C1CCCC1)O[C@@H]2C	none (no result: HTRA1 inh)
CCCOc1cc(N(CC)CC)ccc1/C=C(/C#N)c1nc2ccc(C)cc2[nH]1	none
CCn1c(Cl)c(C=O)s/c1=N\S(=O)(=O)c1ccccc1	PRMT1 inh 49 | PRMT1 confirm 27
O=C(O)CCc1nn2cc(-c3ccccc3)nc2[nH]c1=O	none
CCOc1ccccc1N1C(=O)CC(Sc2n[nH]c(-c3ccccc3)n2)C1=O (stereo not drawn)	PRMT1 inh 73 | PRMT1 confirm 78
Cc1[nH]c2ccc(-c3n[nH]c(=S)n3-c3ccccc3)cc2c1C	none
C[n+]1cccc(/C=N/Nc2nc(Cl)c(C#N)c(Cl)c2Cl)c1	PRMT1 inh 48.7 (no result: HTRA1 inh) | PRMT1 confirm inactive
CC(=O)Nc1ccc(S(=O)(=O)Nc2cccc3[nH]ncc23)cc1	none
FC(F)(F)c1ccc(Cn2ccc3ccc(-c4ccc5ccn(Cc6ccccc6)c5c4)cc32)cc1	none (no result: HTRA1 inh)
COc1cccc(-n2c(-c3ccc4[nH]c(C)c(C)c4c3)n[nH]c2=S)c1	PRMT1 inh 26 | PRMT1 confirm inactive
CN(C)[C@@H]1CCN(c2ccc3c(c2)O[C@H]2CCN(C2)S3(=O)=O)C1	none (no result: HTRA1 inh)
COC(=O)c1cc2c(c3c4cc(F)ccc4n(C(=O)c4ccccc4)c13)C(=O)N(C1CCCCC1)C2	none (no result: HTRA1 inh)
C[C@H](c1ccccc1)N1C[C@@H](COCc2ccccc2)Oc2cccc(Oc3ccccc3)c2S1(=O)=O	none (no result: HTRA1 inh)
CC(C)(C)OC(=O)N1CCC(N[C@@H](Cc2c[nH]c3ccccc23)C(=O)NCCc2c[nH]c3ccccc23)(C(=O)NC2CCCCC2)CC1	none (no result: rCAG RNA binder, HTRA1 inh)
CCN(CC)c1ccc(/C=N/NC(=O)c2cc3ccccc3[nH]2)cc1	none
Cc1cc(N)c(NC2=CC(=O)CC(C)(C)C2)cc1C	PRMT1 inh 27.0 | PRMT1 confirm inactive
Cc1ccc(/C=C2/NC(=O)N(Cc3ccccc3F)C2=O)o1	PRMT1 inh 82.9 | PRMT1 confirm inactive
Cc1cc(C(=O)c2ccccc2)cc(C)c1O	none
O=C(NCCSc1ccccn1)c1ccc(Cl)cc1	none
CC(C)(C)C(=O)c1cn(CC(=O)O)c2ccccc12	none
O=C1N/C(=C/c2ccc(N3CCOCC3)o2)C(=O)N1c1cccc(Cl)c1	PRMT1 inh 29.9 | PRMT1 confirm inactive
OCCNc1c2ccccc2nc2c(F)c(F)c(F)c(F)c12	none
NS(=O)(=O)c1ccc(CCNC(=O)c2ccc[nH]c2=S)cc1	PRMT1 inh 38.6 | PRMT1 confirm inactive
O=C1CN(/N=C/c2ccc([N+](=O)[O-])o2)C(=O)N1	PRMT1 inh 29.6 (no result: HTRA1 inh) | PRMT1 confirm inactive
Cc1[nH]c(=S)c(C#N)c(-c2ccccc2)c1C(=O)Nc1ccccc1	PRMT1 inh 36 | PRMT1 confirm inactive
Cc1ccc(-c2csc3n[nH]c(=S)n23)cc1	PRMT1 inh 61 | PRMT1 confirm inactive
C[C@@H]1COc2cc(Br)ccc2S(=O)(=O)N1Cc1cn(Cc2ccccc2)nn1	none (no result: HTRA1 inh)
CCOc1cc(CNn2cn[nH]c2=S)cc(Cl)c1OCc1ccccc1F	PRMT1 inh 31.7 | PRMT1 confirm inactive
COCCN(CCOC)Cc1c(O)ccc2c1O/C(=C\c1ccco1)C2=O	PRMT1 inh 31 | PRMT1 confirm 27
NC(=O)COC(=O)c1cc(-c2ccco2)nc2ccccc12	PRMT1 inh 28.4 | PRMT1 confirm inactive
COc1ccccc1-c1ccc2c(c1)[C@@H]1C[C@H]3[C@@H](CN1CC2)[C@H](C)ON3C	none (no result: HTRA1 inh)
Cc1ccc(NC(=S)NC(=O)c2ccc(F)cc2)cc1S(=O)(=O)Nc1cccc(Cl)c1	none
COC(=O)c1ccc(N2C(=O)CC(Sc3n[nH]c(C)n3)C2=O)cc1 (stereo not drawn)	PRMT1 inh 44 | PRMT1 confirm 50
CC(C)(C)n1nnnc1C(c1cccnc1)N1CCN(c2cccc(C(F)(F)F)c2)CC1 (stereo not drawn)	none
Cc1ccc(C)n1-c1cc([N+](=O)[O-])ccc1-n1ccnc1	none (no result: HTRA1 inh)
CCOc1ccc(OCC(=O)OCC(=O)Nc2ccccc2C#N)cc1	none
N#CC(Sc1ccccn1)c1ccc(Cl)cc1 (stereo not drawn)	PRMT1 inh 46 | PRMT1 confirm 35
O=C(Nc1ccccc1Cl)c1cc(S(=O)(=O)N2CCOCC2)cs1	none
Nc1cc(=O)nc2cn[nH]n12	none
Cc1ccc(CN2CCN(c3ccccc3)CC2)o1	none
O=C(C(O)c1ccccc1)N1CCN(S(=O)(=O)c2ccc(C(F)(F)F)cc2)CC1 (stereo not drawn)	none (no result: HTRA1 inh)
COC(=O)c1c(-c2ccc(OC)cc2)c2c(c3c4cc(F)ccc4n(S(=O)(=O)c4ccc(C)cc4)c13)C(=O)N(C)C2	none (no result: HTRA1 inh)
O=[N+]([O-])c1cnc2ccccc2c1Sc1ccccc1	PRMT1 inh 73.2 (no result: rCAG RNA binder, HTRA1 inh) | PRMT1 confirm 70.8
COC(=O)[C@]12C[C@H](CC(=O)NCc3cccc(C(F)(F)F)c3)C(=O)N(Cc3ccc(Cl)cc3Cl)C1=C[C@H](C(C)C)O[C@@H]2C1CC1	none (no result: HTRA1 inh)
NNc1nc2ccccc2nc1C(F)(F)F	none
COc1ccccc1-n1c(SCC(=O)N2CCOCC2)nc(O)cc1=O	none
COc1ccc(N2C(=O)CC(Sc3n[nH]c(-c4cccc(C)c4)n3)C2=O)cc1 (stereo not drawn)	PRMT1 inh 44 (no result: HTRA1 inh) | PRMT1 confirm 60
N#CC1C(=O)c2ccccc2C1c1ccccc1 (stereo not drawn)	PRMT1 inh 45.3 | PRMT1 confirm inactive
COc1cc(S(=O)(=O)Nc2cccc(C)c2)ccc1NC(=O)c1cccnc1	none
Cc1ccc(/C=C2\SC(=S)N(NS(=O)(=O)c3ccc(C)cc3)C2=O)cc1	none
O=C(c1sc2cccc(Cl)c2c1Cl)N1CCN(CCc2ccccn2)CC1	none
CC(=O)c1ccc(S(=O)(=O)NCC(=O)NC(c2nc3ccccc3[nH]2)C(C)C)cc1 (stereo not drawn)	PRMT1 inh 33.9 | PRMT1 confirm 38.5
Cc1cccc(-c2cccc3c4c([nH]c23)[C@@H]2C[C@H](N(C)C(=O)c3ccco3)[C@H]([C@H](C)O)C(=O)N2CC4)c1	none (no result: HTRA1 inh)
CCN(CC)C(=S)SSC(=S)N(CC)CC	PRMT1 inh 74 | PRMT1 confirm 80
Cc1ccc(Cc2c(-c3ccco3)nc3c(C)cc(Br)cn23)cc1	PRMT1 inh 33 (no result: HTRA1 inh) | PRMT1 confirm inactive
O=C(O)C1CC(=O)N(Cc2ccc3c(c2)OCO3)C1 (stereo not drawn)	none (no result: SIAE primary, PRMT1 inh, rCAG RNA binder, ABHD4 inh)
O=C(O)CC(SCC(=O)Nc1ccc(S(=O)(=O)N2CCCC2)cc1)C(=O)O (stereo not drawn)	PRMT1 inh 45.2 | PRMT1 confirm 38.8
Cc1ccnc(NC(c2ccsc2)c2ccc3ccc(C)nc3c2O)c1 (stereo not drawn)	PRMT1 inh 44.4 | PRMT1 confirm 49.5
COc1ccc(C2CC(=O)C(c3cccc(OC)c3)=CN2Cc2ccccc2)cc1 (stereo not drawn)	none (no result: HTRA1 inh)
Nc1[nH]c(C(=O)c2ccccc2)c(-c2cc(F)ccc2Br)c1C(=O)NCCc1c[nH]c2ccccc12	none (no result: HTRA1 inh)
CC1CCN(c2nc(-c3ccco3)c3c(c2C#N)CC(C)(C)OC3)CC1	PRMT1 inh 28.1 | PRMT1 confirm 24.1
